Test system: MS2 coat protein
Assay: apparent Kd, MS2 coat protein; higher = weaker binding; RNA-MaP array
In short: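 Apparent Kd was taken as the median of binding curves fitted cluster by cluster. The designed RNAs were made by transcription of sequenced DNA templates on an Illumina sequencing chip and exposed to fluorescently labeled MS2 coat protein (1.5 nM to 3 μM) at room temperature, with or without input ligand, for 0.8–1.5 h at the lowest and 10–20 min at the highest concentrations. Any design measured on fewer than 10 clusters was left out.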

[1] = designed as: ON switch for tryptophan, no ligand
[2] = ligand present: tryptophan, designed as: ON switch for tryptophan
[3] = designed as: ON switch for flavin mononucleotide, no ligand
[4] = ligand present: flavin mononucleotide, designed as: ON switch for flavin mononucleotide
[5] = designed as: OFF switch for flavin mononucleotide, no ligand
[6] = ligand present: flavin mononucleotide, designed as: OFF switch for flavin mononucleotide
[7] = designed as: ON switch for theophylline, no ligand
[8] = ligand present: theophylline, designed as: ON switch for theophylline
[9] = designed as: OFF switch for tryptophan, no ligand
[10] = ligand present: tryptophan, designed as: OFF switch for tryptophan

Sequence	apparent Kd [3]	apparent Kd [4]	apparent Kd [5]	apparent Kd [6]	further results
UACGUGGAUGCGGCCGCCACUGCUCUGAGCGAGUUGCUCUAUGGACAUGAGGAUCACCCAUGUCACAGGACCGGGCACGCUUUAA					apparent Kd [1]: 10.4 nM; apparent Kd [2]: 9.67 nM
GAAGCGUGAGCAGGAUAUUUAGACAUGAGGAUCACCCAUGUGUGCUAACUAGAAUGCAGGUUUUUAAAGAAGGGCUCCUAGAUU	11.4 nM	7.11 nM			
UCGAUCAUGUAGAAGGCAUCAGAAACUGGGUGAUGAGGAUAUACGUUAAGACAUGAGGAUCACCCAUGUAAGCAUUGCAAACAC	116 nM	86.2 nM			
AAAGAAAACGGAGGAUAUAGAAAUCCGAAUCCAAACCCGCCAACAUGAGGAUCACCCAUGUGCUUCUAGAAGGCCGAAUGCUAC	19.8 nM	17 nM			
UUCAUUUAGGAGGAUAUUUAGGCAUGAGGGCUAAAAGAAGGCCUAACAUGAGGAUCACCCAUGUUUGGACUAGA			5.51 nM	7.4 nM	
GAGAGGCGCUAGAAGGCACGCGUUCGGAUUGAGUGAGGAUAUAGUCCUCUGCCACAUGAGGAUCACCCAUGUAGUUUGAUAGAG	6.28 nM	6.12 nM			
UAUUGAAUCCUCCCGACAUGAGGAUCACCCAUGUUACCUGCGCAGGAUAUCGUAUGUAUACCCGGCGAGAAGGGCGCUAGCGAG			213 nM	160 nM	
UGCGGACAUGAGGAUCACCCAUGUGCGGAUACCAGCAGCCGGCUCUGCCCUUGGCAGCCGCUACCCUUGCACGUUUAACGAUCCA					apparent Kd [7]: 37.8 nM; apparent Kd [8]: 36.7 nM
UAGAGGACGGGAGGAUAUUCAGGUACAUCAGCCGAAGGCACACAUGAGGAUCACCCAUGUGGGUCGAAGAAGGCCCAGUUGACG	5.37 nM	4.67 nM			
CGGGACAUGAGGAUCACCCAUGUACGAUCCCGAGGACCGGUACGGCCGCCACUCGCUAGCGUUGAGUCGCGACUUUCAUAACUAA					apparent Kd [1]: 74.4 nM; apparent Kd [2]: 43.3 nM
CCGUAUCGACCAGGAUAUUCAAUAGCGCCACAUGAGGAUCACCCAUGUUUAUAUCUUCAUGGAAGGAAGAAGGGGUACAAGCGG			199 nM	240 nM	
GAUCUAUCAGGAUAUAAGGCCUUGAACAUGAGGAUCACCCAUGUCCUCUUGGUUGCCGCGUUAGAAGGGAUGUGUU			202 nM	171 nM	
UCUUUCUUUAAAGAACACAUGAGGAUCACCCAUGUUCAAGGGCAGGAUAUGAGUAUCUGUUCGGAUCAGAAGGGCCCAACAGGU	36 nM	29.5 nM			
UAGGAACAUGAGGAUCACCCAUGUUAGGAUAUCGAGGUAUGGAUUAUCAUGCUGUAAGCGAGAAGGAACGUGUG			30.8 nM	29.6 nM	
UCCAUGUUAGGAUAUCGGCCACCUUCGACAAAAGUGUACUGCGAGAAGGAACAUGAGGAUCACCCAUGUCUGGG			416 nM	104 nM	
CCUAGACAAGAGAAGGUUGAGAAGAAACUUUGCAAAGGAUAUCUAAACAUGAGGAUCACCCAUGUCGAUAUAUGGGUAGGCGAA			102 nM	91.4 nM	
GUAUGGAUAUUCUCACGCUACAUGAGGAUCACCCAUGUUCUAAGAAGGCGGCGAGGUAGAGCAUCCGAGGAUAUUAGAACUCAG			21.1 nM	76 nM	
AUCUUUGUAGGAUAUCCUGAGGCAAACAUGAGGAUCACCCAUGUCCCAAGAAUGACUAAAGGAGAAGGACACUCGG			20.6 nM	20.7 nM	
UUUAUAAUCGUAAGGAUAUCCGCGUUAGUCCACCCGGAGAAGGUACAUGAGGAUCACCCAUGUGAACUAUGGGU			24.4 nM	28.5 nM	
CAUUCGAAGGUGAGGAUAUAGCUACAGUUAAAUGUCUAGAAGGCACAUGAGGAUCACCCAUGUAGGGUCUCUCA			238 nM	630 nM	
CGCAGCAUCUAGAAGGGCGAAUCAACAAUACAACUAGUGAACAUGAGGAUCACCCAUGUAAUGACGCAGGAUAUAGUAGCAAAG	26.5 nM	13.7 nM			
UACAUGAGGAUCACCCAUGUUAACGCUUAGAUGCAUCGACGUGAGGAUAUCGGGUUAAACCAGCACGAGAAGGCACAUCCAGAU	34.5 nM	20.2 nM			
ACGAGCACCUCAGGAUAUGGAAAGGACUCUUCAUUGGCUACUCGAACAUGAGGAUCACCCAUGUUCCAGAAGGGAGGAGAAGCC			7.07 nM	11.6 nM	
UGAAAACCGUCAUAAACAAACAUGAGGAUCACCCAUGUAGCUAAGGAUAUUGACAAACAAAGACUCAAGAAGGUAGAACCUACA			7.99 nM	7.26 nM	
UACGUAUUAGGAGGAUAUGGCCCUCAUCUUUGACAUGAGGAUCACCCAUGUGGACAUUACGCCACCCAGAAGGCCUUGCUCGGA			468 nM	344 nM	
AGUCAAAAUUAGAAGGAGCGUUGACCCUGUUAGCUAGGAUAUAAUUCAUGCGAACAUGAGGAUCACCCAUGUAGACGUACCAAC	86.5 nM	44.9 nM			
CGCAAACUAGGAUAUACAGGGCGAAAACGUUUACUUGGAUAACAUGAGGAUCACCCAUGUAGAAGGAGUUCUUA			28.9 nM	160 nM	

Sequence	apparent Kd [3]	apparent Kd [4]	apparent Kd [5]	apparent Kd [6]	further results
GAUUACGGUCUAGGAUAUUGAUUGGCACAUGAGGAUCACCCAUGUCUGUGAGAUCAGCAUACAAGCAAGAAGGAGAUGCGGUCU			10.6 nM	10.9 nM	
CCAACCUGUCGAGCACCAUAACAUGAGGAUCACCCAUGUAUCAGAAGGUGUGUGAGUAAGGAAGACAAGGAUAUGACUCGACGC	16.9 nM	12.7 nM			
CUAAAUUACGCGUAGGAUAUAUUAAAGACUACAUGAGGAUCACCCAUGUCACUUAAACCACGAGAAUAGAAGGACGUAGAAAGAGA	8.77 nM	9.06 nM			
AAUAUGUAAGGAUAUACUGAAAUAAUAAUAAUAAUAAAUGAGUAGAAGGAACAUGAGGAUCACCCAUGUGAAAC			8.71 nM	8.07 nM	
ACUCGUUAAGGAUAUACUCGGUUUACUUGCAUGUUCGGCGCACAUGAGGAUCACCCAUGUAGAAGGUAAUAUUC			24.6 nM	27.2 nM	
ACAUGAGGAUCACCCAUGUAAUAUAUAAAGACUAAAACUAGUUAGGAUAUAUCACAUGUACAGGGAUAGAAGGAACUAGUCUGC	7.15 nM	5.84 nM			
CUUUACAUAUGUAUGUGGGUUACAUGAGGAUCACCCAUGUGAAGAAGGCUCACCUCAAGCGCAAGAGAGGAUAUUCACGGGUCC			60.8 nM	104 nM	
ACGUGACACGAGAAGGGUCUUAAAUGUUGAUUGACAGGAUAUCGUUCCCACGAUACAUAGACGGACAUGAGGAUCACCCAUGUG	85.8 nM	30.3 nM			
AAAUGUACGAAGAAGGCUCUGCCACUGGCCGAGAGAGGAUAUUCACACAUGAGGAUCACCCAUGUCGAACAAAGUACACAGAGC	8.43 nM	7.06 nM			
CGAGAAUAUACAGGAUAUGGCGGAACCCAUUACAUGAGGAUCACCCAUGUACCAUGGAAAAGAGUCCAGAAGGGUAGAAUCAAA	8.1 nM	6.19 nM			
CCAUGAAGAUAGGAUAUAGGUCGAGUUCCCGAACAAGAAGGAUCGACAUGAGGAUCACCCAUGUGCAUCCAUGA			27.1 nM	21.1 nM	
UACUGCAAACAGAAGGUUGGAAGUCGGUUCUCCAAAGGAUAUGUACAUGAGGAUCACCCAUGUGCGCAAAUCGCACAGAGGAGG			14.6 nM	36.9 nM	
GUCUCACAGAUAGGAUAUGGUUUUCACAUGAGGAUCACCCAUGUAAAUCCUAAAGUAAGUGGAGGCCAGAAGGAUCCGGUACAG			32.2 nM	35.1 nM	
AAACUCCGCAAGAAGGGUAUUCAAUGAAGUUGUACAGGAUAUUGGCGCAGACAUGAGGAUCACCCAUGUAAGUUCUUCAUGGUU			125 nM	120 nM	
GCUUCACAUGAGGAUCACCCAUGUCCGGAUACCAGCUCUCCAGACAGCCCUUGGCAGCCGAGCGCCCGAUUAUAUACCCUAGGAG					apparent Kd [7]: 22 nM; apparent Kd [8]: 29.9 nM
GCGUGGUAAGGAUAUGUGUACGUCCGGUAGUAUAGCGUACAACAGAAGGUACAUGAGGAUCACCCAUGUGUCCG			7.03 nM	7.94 nM	
CGUAUAGCAGGAUAUACAUGAGGAUCACCCAUGUUUUUCGUUGUGUGGUGCCAAGCGUGUAGAAGGGCUUCCUC			52.4 nM	56.8 nM	
UAUUUAUCUAUUGUGACAAACAUGAGGAUCACCCAUGUAUACAGAAGGCAUUACCGAAUCUCGGAUGAGGAUAUGUUAUGGAGU			14 nM	33.9 nM	
AUGGACCCAAAGAAGGAGAUCUGGACGACCCAUCUAGGAUAUUUGGCGCGCCCAUCCACCUGCACAUGAGGAUCACCCAUGUCG	11.9 nM	9.55 nM			
ACGUUGCAGCAAGGAUAUUCGAGACUACUAGAAGAAGAAGGUGCCGUGCUCUUCACAUGAGGAUCACCCAUGUGGCGUUAAUUU			9.11 nM	8.35 nM	
GCUACACAGGACCGUACUAAGGAUUCGCCUCGAGGACCGGUACGGCCGCCACUCGUUGCGCGACAUGAGGAUCACCCAUGUGUUC					apparent Kd [9]: 46 nM; apparent Kd [10]: 36.7 nM
UGCCUAAAGUCGGCCGCCACUGAUGGUAUCCUCUCCUCGAGGUCACACAUGAGGAUCACCCAUGUCAGGACCGGGACUAGUGAGA					apparent Kd [9]: 7.89 nM; apparent Kd [10]: 10.4 nM
AGCACAAUAGGAUAUACAUGAGGAUCACCCAUGUAGAAAUUUGGUACCCGGGUGUCUUGUAGAAGGAUAGAAGA			16.4 nM	15.1 nM	
UUGGUUGGGAAAACGAUUUGCACAUGAGGAUCACCCAUGUCGAAGGAUAUGUGGCGCUGUUUGCGACAGAAGGUCGACCUCGCC	15.5 nM	14.9 nM			
AAAUCUAACGAGAAGGGAGUGGCCGGCCACUUAGCAGACAUGAGGAUCACCCAUGUGAAGAUCACUCAGGAUAUCGAUAAUCCA	24.9 nM	22.7 nM			
ACAGCACAUGAGGAUCACCCAUGUCGACAUGUAUUAGGAUAUGAUCCGCGCUAGACACCAUCAGAAGGAAUACCGA	43 nM	23.7 nM			
CGUCAACAUGAGGAUCACCCAUGUUUCGAUACCAGUGACCCUCUCCACCCUUGGCAGCGAGCGCCCGCGCCUGAUAAAUCUUCUA					apparent Kd [7]: 12.1 nM; apparent Kd [8]: 14.2 nM

Source: the EternaBench riboswitch data
